# ChEMBL document CHEMBL5058577, “EUbOPEN Chemogenomics Library 2 (Multiplex)” (2022)
# Test system: Fibroblast
# Assay: Multiplex assay against human fibroblast
# Type: toxicity, cell-based
# Summary of the method: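 Live cells carried four stains from seeding: Hoechst33342, BioTracker Green Microtubule Cytoskeleton Dye, MitoTracker Red and Annexin V Alexa Fluor 680. They were imaged on a CQ1 microscope at 37°C and 5% CO2 after compound addition. Using CellPathfinder machine-learning gating, cells were split into Hoechst high-intensity objects or normal cells, normal cells into healthy, pyknosed or fragmented nuclei, and pyknosed cells into mitotic or apoptotic; tubulin, mitochondrial-mass and membrane-permeability phenotypes are per cents of healthy-nucleus cells.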
# [1] = 12 h, 1 µM, compound concentration 1 uM, replicate 1
# [2] = 12 h, 1 µM, compound concentration 1 uM, replicate 2
# [3] = 12 h, 10 µM, compound concentration 10 uM, replicate 1
# [4] = 12 h, 10 µM, compound concentration 10 uM, replicate 2
# [5] = 24 h, 1 µM, compound concentration 1 uM, replicate 1
# [6] = 24 h, 1 µM, compound concentration 1 uM, replicate 2
# [7] = 24 h, 10 µM, compound concentration 10 uM, replicate 1
# [8] = 24 h, 10 µM, compound concentration 10 uM, replicate 2
# [9] = 48 h, 1 µM, compound concentration 1 uM, replicate 1
# [10] = 48 h, 1 µM, compound concentration 1 uM, replicate 2
# [11] = 48 h, 10 µM, compound concentration 10 uM, replicate 1
# [12] = 48 h, 10 µM, compound concentration 10 uM, replicate 2
structure (smiles),measurement,setting,value
COC(c1ccccc1)(c1ccccc1)[C@H](Oc1nc(C)cc(C)n1)C(=O)O [AMBRISENTAN],Population Apoptotic (%),[1],68%
same,Population Fragmented Nuclei (%),[1],13%
same,Population Healthy Nuclei (%),[1],66%
same,Population Hoechst High Intensity Objects (%),[1],1%
same,Population Membrane Permeable-Phenotype (%),[1],0%
same,Population Mitochondria Different-Phenotype (%),[1],4%
same,Population Mitotic Cells (%),[1],31%
same,Population Normal (%),[1],98%
same,Population Pyknosed Nuclei (%),[1],19%
same,Population Tubulin-Different-Phenotype (%),[1],29%
same,Total Cell Count,[1],97
same,Population Apoptotic (%),[2],30%
same,Population Fragmented Nuclei (%),[2],18%
same,Population Healthy Nuclei (%),[2],56%
same,Population Hoechst High Intensity Objects (%),[2],4%
same,Population Membrane Permeable-Phenotype (%),[2],1%
same,Population Mitochondria Different-Phenotype (%),[2],6%
same,Population Mitotic Cells (%),[2],69%
same,Population Normal (%),[2],95%
same,Population Pyknosed Nuclei (%),[2],25%
same,Population Tubulin-Different-Phenotype (%),[2],37%
same,Total Cell Count,[2],163
same,Population Apoptotic (%),[3],56%
same,Population Fragmented Nuclei (%),[3],8%
same,Population Healthy Nuclei (%),[3],70%
same,Population Hoechst High Intensity Objects (%),[3],5%
same,Population Membrane Permeable-Phenotype (%),[3],0%
same,Population Mitochondria Different-Phenotype (%),[3],11%
same,Population Mitotic Cells (%),[3],43%
same,Population Normal (%),[3],94%
same,Population Pyknosed Nuclei (%),[3],21%
same,Population Tubulin-Different-Phenotype (%),[3],25%
same,Total Cell Count,[3],145
same,Population Apoptotic (%),[4],33%
same,Population Fragmented Nuclei (%),[4],39%
same,Population Healthy Nuclei (%),[4],25%
same,Population Hoechst High Intensity Objects (%),[4],4%
same,Population Membrane Permeable-Phenotype (%),[4],5%
same,Population Mitochondria Different-Phenotype (%),[4],0%
same,Population Mitotic Cells (%),[4],66%
same,Population Normal (%),[4],95%
same,Population Pyknosed Nuclei (%),[4],34%
same,Population Tubulin-Different-Phenotype (%),[4],35%
same,Total Cell Count,[4],82
same,Population Apoptotic (%),[5],62%
same,Population Fragmented Nuclei (%),[5],15%
same,Population Healthy Nuclei (%),[5],67%
same,Population Hoechst High Intensity Objects (%),[5],2%
same,Population Membrane Permeable-Phenotype (%),[5],0%
same,Population Mitochondria Different-Phenotype (%),[5],4%
same,Population Mitotic Cells (%),[5],37%
same,Population Normal (%),[5],97%
same,Population Pyknosed Nuclei (%),[5],17%
same,Population Tubulin-Different-Phenotype (%),[5],38%
same,Total Cell Count,[5],95
same,Population Apoptotic (%),[6],34%
same,Population Fragmented Nuclei (%),[6],14%
same,Population Healthy Nuclei (%),[6],62%
same,Population Hoechst High Intensity Objects (%),[6],5%
same,Population Membrane Permeable-Phenotype (%),[6],3%
same,Population Mitochondria Different-Phenotype (%),[6],3%
same,Population Mitotic Cells (%),[6],65%
same,Population Normal (%),[6],94%
same,Population Pyknosed Nuclei (%),[6],23%
same,Total Cell Count,[6],158
same,Population Apoptotic (%),[7],69%
same,Population Fragmented Nuclei (%),[7],12%
same,Population Healthy Nuclei (%),[7],68%
same,Population Hoechst High Intensity Objects (%),[7],7%
same,Population Membrane Permeable-Phenotype (%),[7],0%
same,Population Mitochondria Different-Phenotype (%),[7],11%
same,Population Mitotic Cells (%),[7],30%
same,Population Normal (%),[7],92%
same,Population Pyknosed Nuclei (%),[7],18%
same,Population Tubulin-Different-Phenotype (%),[7],29%
same,Total Cell Count,[7],149
same,Population Apoptotic (%),[8],27%
same,Population Fragmented Nuclei (%),[8],46%
same,Population Healthy Nuclei (%),[8],27%
same,Population Hoechst High Intensity Objects (%),[8],5%
same,Population Membrane Permeable-Phenotype (%),[8],5%
same,Population Mitochondria Different-Phenotype (%),[8],10%
same,Population Mitotic Cells (%),[8],72%
same,Population Normal (%),[8],94%
same,Population Pyknosed Nuclei (%),[8],26%
same,Population Tubulin-Different-Phenotype (%),[8],36%
same,Total Cell Count,[8],73
same,Population Apoptotic (%),[9],60%
same,Population Fragmented Nuclei (%),[9],19%
same,Population Healthy Nuclei (%),[9],64%
same,Population Hoechst High Intensity Objects (%),[9],4%
same,Population Membrane Permeable-Phenotype (%),[9],1%
same,Population Mitochondria Different-Phenotype (%),[9],5%
same,Population Mitotic Cells (%),[9],40%
same,Population Normal (%),[9],95%
same,Population Pyknosed Nuclei (%),[9],16%
same,Population Tubulin-Different-Phenotype (%),[9],28%
same,Total Cell Count,[9],93
same,Population Apoptotic (%),[10],61%
same,Population Fragmented Nuclei (%),[10],24%
same,Population Healthy Nuclei (%),[10],54%
same,Population Hoechst High Intensity Objects (%),[10],0%
same,Population Membrane Permeable-Phenotype (%),[10],4%
same,Population Mitochondria Different-Phenotype (%),[10],10%
same,Population Mitotic Cells (%),[10],38%
same,Population Normal (%),[10],99%
same,Population Pyknosed Nuclei (%),[10],20%
same,Population Tubulin-Different-Phenotype (%),[10],42%
same,Total Cell Count,[10],154
same,Population Apoptotic (%),[11],61%
same,Population Fragmented Nuclei (%),[11],14%
same,Population Healthy Nuclei (%),[11],71%
same,Population Hoechst High Intensity Objects (%),[11],7%
same,Population Membrane Permeable-Phenotype (%),[11],1%
same,Population Mitochondria Different-Phenotype (%),[11],10%
same,Population Mitotic Cells (%),[11],38%
same,Population Normal (%),[11],92%
same,Population Pyknosed Nuclei (%),[11],13%
same,Population Tubulin-Different-Phenotype (%),[11],34%
same,Total Cell Count,[11],145
same,Population Apoptotic (%),[12],71%
same,Population Fragmented Nuclei (%),[12],50%
same,Population Healthy Nuclei (%),[12],31%
same,Population Hoechst High Intensity Objects (%),[12],3%
same,Population Membrane Permeable-Phenotype (%),[12],0%
same,Population Mitochondria Different-Phenotype (%),[12],0%
same,Population Mitotic Cells (%),[12],28%
same,Population Normal (%),[12],96%
same,Population Pyknosed Nuclei (%),[12],18%
same,Population Tubulin-Different-Phenotype (%),[12],62%
same,Total Cell Count,[12],79
